The text below walks through data of ChEMBL document CHEMBL3108772, “Discovery of Potent and Orally Active p53-MDM2 Inhibitors RO5353 and RO2468 for Potential Clinical Development” (ACS Med Chem Lett, 2014).

The source made the active and inactive calls. No cut-off for these calls is given here.

For data set [1], the system named is SW480. Kind of data set: Antiproliferative activity against human SW480 cells expressing p53 mutant by MTT assay. In general terms: Tetrazolium dyes change colour on reduction, which living cells bring about.
Data set [2] has as its system SJSA-1. Kind of data set: Antiproliferative activity against human SJSA cells expressing wild-type p53 by MTT assay.
Data set [3] concerns Mus musculus. Kind of data set: AUC/dose in C57 mouse at 25 mg/kg, po. The arrangement: dose 25 mg/kg, route oral. The data set is classed as ADME, organism-based, Plasma. Particulars: in vivo. Summed up: (§1)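 Single-dose PK in male C57 mice, given orally (PO) or intravenously (IV). Plasma exposure (AUC normalized to dose, Cmax) was taken from the oral arms. Clearance and t1/2 were taken from the IV arms. F is oral bioavailability.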

Data set [4] has as its system SJSA-1. The data set is described as follows: Antitumor activity against human SJSA1 cells xenografted in nude mouse assessed as tumor regression at 6.25 mg/kg, po qd administered for 2 weeks. The arrangement: dose 6.25 mg/kg. The class given is functional, organism-based. A general note: In xenograft studies the graft and the host belong to different species.
Data set [5] can be described thus: Intrinsic clearance in human liver microsomes at […] preincubated for 5 mins followed by NADPH addition by LC-MS/MS analysis. The data set is classed as ADME. The following applies: read-out: CLH. On the technique in general: Liver microsomes are a subcellular fraction often used to study metabolism.
The nature of data set [6]: Oral bioavailability in C57 mouse at 25 mg/kg. The class given is ADME, organism-based. The following applies: in vivo. Summed up: as §1
Data set [7] in a line: Apparent terminal half life in C57 mouse at 0.64 mg/kg, iv. The class given is ADME, organism-based. The following applies: in vivo, read-out: betat1/2(app) (converted). Details: dose 0.64 mg/kg, route intravenous. In short, it runs like this:
as §1

A short description of data set [8]: Cmax in C57 mouse at 25 mg/kg, po. The data set is classed as ADME, organism-based. The arrangement: dose 25 mg/kg, route oral. Particulars: in vivo. In short, it runs like this:
as §1

Data set [9] is described as follows: Total plasma clearance in C57 mouse at 0.64 mg/kg, iv. The class given is ADME, organism-based. The arrangement: dose 0.64 mg/kg, route intravenous. In short, it runs like this:
as §1

Data set [10] relates to RKO. Kind of data set: Antiproliferative activity against human RKO cells expressing wild-type p53 by MTT assay. The data set is classed as functional, cell-based. Summed up:
(§2)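 MTT antiproliferation assay in human cancer lines: SJSA, HCT116 and RKO are wild-type p53; SW480 is mutant p53. IC50 came from one experiment run in duplicate.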

Data set [11] is described as follows: Apparent terminal half life in C57 mouse at 2.5 mg/kg, iv. The class given is ADME, organism-based. Details: dose 2.5 mg/kg, route intravenous. Particulars: in vivo, read-out: betat1/2(app) (converted). In short, it runs like this: as §1
Data set [12] is described as follows: Cmax in C57 mouse at 10 mg/kg, po. The data set is classed as ADME, organism-based. Details: dose 10 mg/kg, route oral. The following applies: in vivo. Summed up: as §1
The subject of data set [13] is HCT-116. The data set is described as follows: Antiproliferative activity against human HCT116 cells expressing wild-type p53 by MTT assay. The data set is classed as functional, cell-based. Summed up: as §2
The nature of data set [14]: Total plasma clearance in C57 mouse at 2.5 mg/kg, iv. The data set is classed as ADME, organism-based. The arrangement: dose 2.5 mg/kg, route intravenous. Summed up: as §1
Data set [15] has as its system SJSA-1. The data set is described as follows: Antitumor activity against human SJSA1 cells xenografted in nude mouse assessed as tumor growth inhibition at 3 mg/kg, po qd administered for 2 weeks. Details: dose 3 mg/kg. The class given is functional, organism-based.
The test system of data set [16] is Mus musculus. Kind of data set: Toxicity in nude mouse xenografted with human SJSA1 cells assessed as body weight loss at 3 to 20 mg/kg, po qd administered for 2 weeks. Particulars: in vivo, 336 h. Details: dose 3-20 mg/kg, route oral. The data set is classed as organism-based, SJSA-1.
Data set [17] has as its system SJSA-1. The data set is described as follows: Antiproliferative activity against human SJSA cells expressing wild-type p53 by MTT assay.
Data set [18] relates to Mus musculus. Kind of data set: AUC/dose in C57 mouse at 10 mg/kg, po. The data set is classed as ADME, organism-based, Plasma. Details: dose 10 mg/kg, route oral. Particulars: in vivo. In short, it runs like this: as §1
Data set [19] can be described thus: Oral bioavailability in C57 mouse at 10 mg/kg. The data set is classed as ADME, organism-based. Particulars: in vivo. In short, it runs like this: as §1
In data set [20] the test system is SJSA-1. The data set is described as follows: Antitumor activity against human SJSA1 cells xenografted in nude mouse assessed as tumor regression at 10 mg/kg, po qd administered for 2 weeks. The data set is classed as functional, organism-based. The arrangement: dose 10 mg/kg.
Data set [21] in a line: Apparent terminal half life in C57 mouse at 2 mg/kg, iv. The arrangement: dose 2 mg/kg, route intravenous. Particulars: in vivo, read-out: betat1/2(app) (converted). The data set is classed as ADME, organism-based. In short, it runs like this: as §1
The nature of data set [22]: Oral bioavailability in C57 mouse at 5 mg/kg. The data set is classed as ADME, organism-based. The following applies: in vivo. Summed up: as §1
A short description of data set [23]: Cmax in C57 mouse at 5 mg/kg, po. The data set is classed as ADME, organism-based. Details: dose 5 mg/kg, route oral. The following applies: in vivo. Summed up: as §1
A short description of data set [24]: Total plasma clearance in C57 mouse at 2 mg/kg, iv. Details: dose 2 mg/kg, route intravenous. The data set is classed as ADME, organism-based. Summed up: as §1
The test system of data set [25] is Mus musculus. The data set is described as follows: AUC/dose in C57 mouse at 5 mg/kg, po. The class given is ADME, organism-based, Plasma. Details: dose 5 mg/kg, route oral. Particulars: in vivo. Summed up: as §1

Broadly, the IC50 is the concentration that gives 50% inhibition. A low value points to greater potency. Take `COc1cc(C(N)=O)ccc1NC(=O)C1NC(CC(C)(C)C)C2(C(=O)Nc3cc(Cl)sc32)C1c1cccc(Cl)c1F` (racemic): the IC50 stood at 7870 nM in data set [1] and 11 nM in [2].

The bioavailability is dose-corrected exposure relative to a reference, in per cent. Low values mean poor availability, high ones good availability. As usually defined, the Cmax is the maximum level reached in the sampled fluid or tissue. As usually defined, the clearance is the rate of elimination divided by the concentration. Read a low clearance as a low capacity for elimination. The compound `COc1cc(C(N)=O)ccc1NC(=O)[C@@H]1N[C@@H](CC(C)(C)C)[C@@]2(C(=O)Nc3cc(Cl)ccc32)[C@H]1c1cccc(Cl)c1F` registered an AUC/dose in data set [3] of 3.7 µg·h/mL/mg/kg. In addition, the values for the half-inhibitory concentration (IC50) in [1] and in data set [2] were 5190 nM and 13 nM, respectively. The result in data set [4] was Active. For the same compound, the CLint scaled in [5] is 7.5 mL/min/kg. In data set [6], this compound showed a bioavailability of 92%. For the same compound, in data set [7], the half-life was 7.1 h. The compound further yielded a Cmax in data set [8] of 5800 ng/mL. Further, the clearance in data set [9] was found to be 5.8 mL/min/kg.

As for `COc1cc(C(N)=O)ccc1NC(=O)[C@@H]1N[C@@H](CC(C)(C)C)[C@@]2(C(=O)Nc3nc(Cl)ncc32)[C@H]1c1cccc(Cl)c1F` (racemic), the IC50 in data set [1] came out at 10700 nM; in data set [2], 90 nM.

As to `COc1cc(C(N)=O)ccc1NC(=O)[C@@H]1N[C@@H](CC(C)(C)C)[C@@]2(C(=O)Nc3nc(Cl)ccc32)[C@H]1c1cccc(Cl)c1F` (racemic), the results for the IC50 in [1] and in data set [2] were 5260 nM and 67 nM, respectively.

With `COc1cc(C(N)=O)ccc1NC(=O)[C@@H]1N[C@@H](CC(C)(C)C)[C@@]2(C(=O)Nc3cc(Cl)sc32)[C@H]1c1cccc(Cl)c1F`, the result in data set [10], in data set [13], in data set [17] and in [20] was Active. The half-life in data set [11] is 3 h. The same compound displayed a maximum concentration (Cmax) in data set [12] of 1300 ng/mL. Further, the clearance in [14] is 9.9 mL/min/kg. For the same compound, the TGI entry in data set [15] is “Active”. Also, in data set [16], the Activity result is on record as “Non-toxic”. Besides, the CLint scaled in data set [5] is 2 mL/min/kg. Also, the AUC/dose in data set [18] was 1.5 µg·h/mL/mg/kg. In data set [19], this compound returned a bioavailability of 92%.

With `COc1cc(C(=O)O)ccc1NC(=O)[C@@H]1N[C@@H](CC(C)(C)C)[C@@]2(C(=O)Nc3ncccc32)[C@H]1c1cccc(Cl)c1F` (racemic), the IC50 in [1] is over 30000 nM; in data set [2], 1370 nM.

For `COc1cc(C(N)=O)ccc1NC(=O)[C@@H]1N[C@@H](CC(C)(C)C)[C@@]2(C(=O)Nc3ccncc32)[C@H]1c1cccc(Cl)c1F` (racemic), the IC50 amounted to 13400 nM in [1] and 2110 nM in data set [2].

For `COc1cc(C(=O)O)ccc1NC(=O)[C@@H]1N[C@@H](CC(C)(C)C)[C@@]2(C(=O)Nc3nc(Cl)ncc32)[C@H]1c1cccc(Cl)c1F` (racemic), the half-inhibitory concentration (IC50) in [1] was over 30000 nM; in [2], 100 nM.

Regarding `COc1cc(C(=O)O)ccc1NC(=O)[C@@H]1N[C@@H](CC(C)(C)C)[C@@]2(C(=O)Nc3nc(Cl)ccc32)[C@H]1c1cccc(Cl)c1F` (racemic), the IC50 in [1] is 15400 nM; in [2], 45 nM.

With `COc1cc(C(N)=O)ccc1NC(=O)[C@@H]1N[C@@H](CC(C)(C)C)[C@@]2(C(=O)Nc3cc(Cl)ncc32)[C@H]1c1cccc(Cl)c1F`, the outcome in data set [10], in [13], in [17] and in data set [20] was Active. In [21], the half-life was 3 h. Moreover, the TGI entry in [15] was “Active”. For the same compound, the bioavailability in [22] was determined as 46%. Moreover, the Activity result in data set [16] is on record as “Non-toxic”. The compound further came in with a Cmax in [23] of 2100 ng/mL. Also, the CLint scaled in data set [5] came out at 10.2 mL/min/kg. Besides, the clearance in [24] was determined as 1.8 mL/min/kg. The AUC/dose in [25] stood at 4.2 µg·h/mL/mg/kg.

Take `COc1cc(C(=O)O)ccc1NC(=O)[C@@H]1N[C@@H](CC(C)(C)C)[C@@]2(C(=O)Nc3ccncc32)[C@H]1c1cccc(Cl)c1F` (racemic): the values for the IC50 in data set [1] and in [2] were over 30000 nM and 22700 nM, respectively.

Take `COc1cc(C(=O)O)ccc1NC(=O)[C@@H]1N[C@@H](CC(C)(C)C)[C@@]2(C(=O)Nc3cc(Cl)sc32)[C@H]1c1cccc(Cl)c1F`: the result in [10], in [13] and in data set [17] was Active. The half-life in [11] is 1.68 h. The same compound showed a Cmax in data set [12] of 300 ng/mL. For the same compound, the clearance in [14] turned out to be 68.6 mL/min/kg. This compound gave an AUC/dose in data set [18] of 0.08 µg·h/mL/mg/kg. Also, the bioavailability in data set [19] was 32%.

For the compound `COc1cc(C(=O)O)ccc1NC(=O)C1NC(CC(C)(C)C)C2(C(=O)Nc3cc(Cl)sc32)C1c1cccc(Cl)c1F` (racemic), the IC50 is 29300 nM in [1] and 9 nM in data set [2].

Turning to `COc1cc(C(=O)O)ccc1NC(=O)[C@@H]1N[C@@H](CC(C)(C)C)[C@@]2(C(=O)Nc3cc(Cl)cnc32)[C@H]1c1cccc(Cl)c1F` (racemic), the values for the IC50 in [1] and in [2] were over 30000 nM and 61 nM, respectively.

On to `COc1cc(C(N)=O)ccc1NC(=O)C1NC(CC(C)(C)C)C2(C(=O)Nc3cc(Cl)ncc32)C1c1cccc(Cl)c1F` (racemic), for which the figures for the IC50 in data set [1] and in data set [2] were 12800 nM and 14 nM, respectively.

For `COc1cc(C(=O)O)ccc1NC(=O)[C@@H]1N[C@@H](CC(C)(C)C)[C@@]2(C(=O)Nc3cc(Cl)ncc32)[C@H]1c1cccc(Cl)c1F` (racemic), the values for the IC50 in [1] and in [2] were over 30000 nM and 43 nM, respectively.

On to `COc1cc(C(N)=O)ccc1NC(=O)[C@@H]1N[C@@H](CC(C)(C)C)[C@@]2(C(=O)Nc3cc(Cl)cnc32)[C@H]1c1cccc(Cl)c1F` (racemic), for which the IC50 in [1] is 5900 nM; in data set [2], 42 nM.
